From ChEMBL document CHEMBL4261629 (Bioorg Med Chem, 2018) come the findings set out here.

Calls of active or inactive are those of the source. The calls are words filed in the database; no cut-off is given here.

Series [1] has as its target T1, Protein deacetylase HDAC6 (Homo sapiens, UniProt Q9UBN7).
T1 sequence (Q9UBN7 whole entry): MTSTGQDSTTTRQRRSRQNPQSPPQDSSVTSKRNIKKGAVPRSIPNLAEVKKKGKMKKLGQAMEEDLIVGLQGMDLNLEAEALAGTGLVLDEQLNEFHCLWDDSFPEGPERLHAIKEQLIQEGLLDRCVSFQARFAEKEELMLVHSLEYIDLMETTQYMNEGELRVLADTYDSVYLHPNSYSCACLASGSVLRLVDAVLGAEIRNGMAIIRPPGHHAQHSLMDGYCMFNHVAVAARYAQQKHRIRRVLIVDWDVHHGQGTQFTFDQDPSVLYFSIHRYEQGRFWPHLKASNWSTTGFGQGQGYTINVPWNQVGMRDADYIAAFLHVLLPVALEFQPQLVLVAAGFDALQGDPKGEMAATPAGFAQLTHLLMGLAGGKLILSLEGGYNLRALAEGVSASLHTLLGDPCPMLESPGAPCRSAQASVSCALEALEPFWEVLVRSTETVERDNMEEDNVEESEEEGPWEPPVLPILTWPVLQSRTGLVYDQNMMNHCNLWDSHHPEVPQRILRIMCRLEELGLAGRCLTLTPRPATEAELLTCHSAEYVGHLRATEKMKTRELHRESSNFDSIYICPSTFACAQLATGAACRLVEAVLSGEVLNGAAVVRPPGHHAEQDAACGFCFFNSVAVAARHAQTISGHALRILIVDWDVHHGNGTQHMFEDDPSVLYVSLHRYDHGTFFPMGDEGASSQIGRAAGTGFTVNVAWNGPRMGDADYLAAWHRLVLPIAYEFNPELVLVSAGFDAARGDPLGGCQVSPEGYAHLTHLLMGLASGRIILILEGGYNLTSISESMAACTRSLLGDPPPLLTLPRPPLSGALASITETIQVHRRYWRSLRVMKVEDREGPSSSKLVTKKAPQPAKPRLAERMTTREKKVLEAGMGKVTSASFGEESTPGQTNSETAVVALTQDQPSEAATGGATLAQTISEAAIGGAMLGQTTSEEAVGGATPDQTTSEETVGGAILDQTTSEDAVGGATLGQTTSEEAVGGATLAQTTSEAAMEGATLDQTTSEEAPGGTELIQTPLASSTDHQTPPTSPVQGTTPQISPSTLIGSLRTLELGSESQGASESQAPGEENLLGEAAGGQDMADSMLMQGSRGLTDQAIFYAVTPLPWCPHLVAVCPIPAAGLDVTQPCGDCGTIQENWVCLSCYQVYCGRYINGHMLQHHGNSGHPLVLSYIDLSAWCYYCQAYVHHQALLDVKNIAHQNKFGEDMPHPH
Kind of series: Inhibition of recombinant human HDAC6 using fluorogenic HDAC substrate preincubated for 15 mins followed by substrate addition and measured after 30 mins by fluorescence analysis.

Series [2] in a line: Antioxidant activity assessed as cumene hydroperoxide radical scavenging at 10 uM up to 200 mins. It counts as functional. The gist of the method:
(§1)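 Kinetic peroxide scavenging by GSH at 25 °C in 100 mM phosphate buffer, pH 7.5. Final conditions: EDTA 1 mM, GSH 0.25 mM, NADPH 0.50 mM, glutathione reductase 1.3 unit·mL-1, peroxide 0.20 mM (H2O2, t-BuOOH or Cum-OOH), catalyst 10 μM. Scavenging was followed over time, and maximal scavenging was derived. Mean ± SE, three independent experiments.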

The nature of series [3]: Antioxidant activity assessed as tert-butyl hydroperoxide radical scavenging at 10 uM up to 200 mins. It counts as functional. The gist of the method:
as §1

The subject of series [4] is PC-12. As to the kind of experiment: Cytoprotective activity against H2O2-induced damage in rat PC12 cells assessed as decrease in ROS accumulation preincubated for 24 hrs followed by H2O2 challenge measured after 12 hrs by DCFH-DA dye-based inverted fluorescence microscopic analysis. It counts as functional, cell-based. The method in brief:
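PC12 cells were pretreated with compound (5 or 10 µM), then challenged with H2O2 and stained with DCFH-DA to show ROS. Fluorescence images were taken by inverted fluorescence microscopy.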

Series [5] deals with PC-12. Kind of series: Neuroprotective activity against 6-OHDA-induced toxicity in rat PC12 cells assessed as increase in cell viability at 5 uM pretreated for 24 hrs followed by 6-OHDA challenge and measured after 12 hrs by MTT assay. The format is functional, cell-based. The method in brief:
(§2)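 Medium was replaced with fresh medium containing H2O2 (400 μM) or 6-OHDA (200 μM), and incubation continued 12 h. Viability was read by MTT assay. Mean ± SD, three independent experiments.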
On the technique in general: Tetrazolium assays rely on reduction of a dye to a coloured formazan, in cell work by metabolically active cells.

The target in series [6] is T2, Histone deacetylase 6 (Rattus norvegicus) (UniProt Q99P97).
T2 sequence (whole entry): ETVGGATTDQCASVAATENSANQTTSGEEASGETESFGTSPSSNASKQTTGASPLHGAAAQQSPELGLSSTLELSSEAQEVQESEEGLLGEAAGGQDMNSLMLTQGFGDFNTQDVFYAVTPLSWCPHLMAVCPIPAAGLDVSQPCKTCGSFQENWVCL
As to the kind of experiment: Inhibition of HDAC6 in rat PC12 cells assessed as increase in acetylated alpha-tubulin expression after 24 hrs by Western blot analysis. The format is cell-based. The gist of the method:
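Cellular HDAC6 inhibition: PC12 cells were incubated with compound at 0.01, 0.1, 1 and 10 μM. Acetylated α-tubulin and total α-tubulin were detected by Western blot, and their ratio was assessed.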
(In western blotting, separated proteins are transferred to a membrane and probed.)

Series [7] in a line: Antioxidant activity assessed as H2O2 radical scavenging at 10 uM up to 200 mins. The format is functional. The gist of the method:
as §1

In series [8] the target is Histone deacetylase 3 (Homo sapiens, UniProt O15379). Kind of series: Inhibition of recombinant human HDAC3 using fluorogenic HDAC substrate after 30 mins by fluorescence analysis.
Series [9] has as its system PC-12. Kind of series: Neuroprotective activity against H2O2-induced toxicity in rat PC12 cells assessed as cell viability at 5 uM pretreated for 24 hrs followed by H2O2 challenge and measured after 12 hrs by MTT assay relative to control. To be noted: read-out: Activity. It counts as functional. The gist of the method:
as §2

Series [10] concerns PC-12. As to the kind of experiment: Neuroprotective activity against 6-OHDA-induced toxicity in rat PC12 cells assessed as increase in cell viability at 10 uM pretreated for 24 hrs followed by 6-OHDA challenge and measured after 12 hrs by MTT assay. The format is functional, cell-based. The method in brief: as §2
The subject of series [11] is PC-12. As to the kind of experiment: Antioxidant activity against H2O2-induced oxidative stress in rat PC12 cells assessed as decrease in ROS accumulation at 5 uM preincubated for 24 hrs followed by H2O2 challenge and measured after 12 hrs by DCFH-DA dye-based fluorescence analysis. The format is functional, cell-based. The method in brief:
(§3)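 Intracellular ROS was detected by DCFH-DA staining, which esterases deacetylate and ROS oxidise to fluorescent dichlorofluorescein. Fluorescence was quantified on a microplate reader.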

Series [12] concerns PC-12. As to the kind of experiment: Cytotoxicity against rat PC12 cells at 20 uM after 24 hrs by MTT assay. It counts as cell-based. To be noted: pc-12, 24 h.
The test system of series [13] is PC-12. As to the kind of experiment: Cytoprotective activity against H2O2-induced damage in rat PC12 cells assessed as decrease in ROS accumulation preincubated for 24 hrs followed by H2O2 challenge measured after 12 hrs by DCFH-DA dye-based fluorescence analysis. It counts as functional, cell-based. The method in brief: as §3
Series [14] relates to PC-12. Kind of series: Antioxidant activity against H2O2-induced oxidative stress in rat PC12 cells assessed as decrease in ROS accumulation preincubated for 24 hrs followed by H2O2 challenge and measured after 12 hrs coincubated with tubastatin A by DCFH-DA dye-based fluorescence analysis. The format is functional, cell-based. The gist of the method: as §3
For series [15], the system named is PC-12. As to the kind of experiment: Antioxidant activity against H2O2-induced oxidative stress in rat PC12 cells assessed as decrease in ROS accumulation at 5 uM preincubated for 24 hrs followed by H2O2 challenge and measured after 12 hrs coincubated with ebselen by DCFH-DA dye-based fluorescence analysis. It counts as functional, cell-based. The gist of the method: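 PC12 cells pretreated with compound (5 or 10 µM) alone or together with ebselen, then challenged with H2O2. Intracellular ROS detected by DCFH-DA staining, which is deacetylated in cells and oxidised by ROS to fluorescent dichlorofluorescein. Imaged by inverted fluorescence microscopy and quantified on a fluorescence microplate reader.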

The subject of series [16] is PC-12. As to the kind of experiment: Neuroprotective activity against 6-OHDA-induced toxicity in rat PC12 cells assessed as increase in cell viability at 5 to 10 uM pretreated for 24 hrs followed by 6-OHDA challenge and measured after 12 hrs coincubated with ebselen by MTT assay. It counts as functional, cell-based. The gist of the method: (§4)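 PC12 cells seeded at 1 × 10⁴ cells/well and grown 1 d, then pretreated 24 h with compound, alone or with ebselen. Medium replaced with fresh medium containing the insult (H2O2 400 µM or 6-OHDA 200 µM), incubated 12 h. Viability by MTT assay, relative to control. Mean ± SD of three independent experiments.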

Series [17] concerns PC-12. Kind of series: Neuroprotective activity against H2O2-induced toxicity in rat PC12 cells assessed as cell viability at 10 uM pretreated for 24 hrs followed by H2O2 challenge and measured after 12 hrs by MTT assay relative to control. It counts as functional, cell-based. The gist of the method:
as §2

In series [18] the test system is PC-12. Kind of series: Cytotoxicity against rat PC12 cells at 20 uM in presence of ebselen after 24 hrs by MTT assay. It counts as cell-based. Particulars: pc-12, 24 h. The gist of the method: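 PC12 cells exposed for 24 h to compound at 10 or 20 µM, alone or combined with ebselen. Viability by MTT assay. Mean ± SD of three independent experiments.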
Series [19] relates to PC-12. Kind of series: Neuroprotective activity against H2O2-induced toxicity in rat PC12 cells assessed as cell viability at 5 to 10 uM pretreated for 24 hrs followed by H2O2 challenge and measured after 12 hrs coincubated with ebselen by MTT assay relative to control. It counts as functional. The method in brief: as §4
Series [20] in a line: Antioxidant activity assessed as tert-butyl hydroperoxide radical scavenging at 10 uM measured within 180 mins. It counts as functional. The gist of the method: as §1
Series [21] is described as follows: Antioxidant activity assessed as cumene hydroperoxide radical scavenging at 10 uM measured within 180 mins. The format is functional. The gist of the method: as §1
A short description of series [22]: Antioxidant activity assessed as H2O2 radical scavenging at 10 uM measured within 180 mins. The format is functional. The gist of the method:
as §1

Chain of Histone deacetylase 3 (O15379 whole entry): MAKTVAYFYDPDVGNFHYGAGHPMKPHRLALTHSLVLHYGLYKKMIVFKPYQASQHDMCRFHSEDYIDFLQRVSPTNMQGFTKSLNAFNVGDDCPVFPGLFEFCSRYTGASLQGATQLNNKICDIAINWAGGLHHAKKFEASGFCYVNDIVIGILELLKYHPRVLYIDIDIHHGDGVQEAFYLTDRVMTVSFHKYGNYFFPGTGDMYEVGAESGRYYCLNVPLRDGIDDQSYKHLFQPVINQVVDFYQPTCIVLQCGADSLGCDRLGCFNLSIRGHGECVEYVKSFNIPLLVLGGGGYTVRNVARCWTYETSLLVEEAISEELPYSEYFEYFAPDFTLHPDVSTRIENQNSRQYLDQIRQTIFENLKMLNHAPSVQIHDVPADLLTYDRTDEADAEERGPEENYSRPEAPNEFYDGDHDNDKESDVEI

For orientation: IC50 means the concentration that inhibits the measured activity by half. `CC(c1ccc(C(=O)NO)cc1)n1[se]c2ccccc2c1=O` (racemic): the IC50 in [1] worked out at 863 nM.

For `O=C(CCCOc1ccc(-n2[se]c3ccccc3c2=O)cc1)NO`, the IC50 in [1] is 903 nM.

Take `O=C(/C=C/c1ccc(-n2[se]c3ccccc3c2=O)cc1)NO`: in series [1], the IC50 was 679 nM.

In the case of `O=C(NO)c1ccc(Cn2[se]c3ccccc3c2=O)cc1`, the Activity in series [2] was 37%; in series [3] it was 78%; in [7], 62%; in series [12], “Non-Toxic”; in series [14], “Dose-dependent effect”. The IC50 was 37 nM in series [1] and 1300 nM in [8]. Further, the outcome in series [4], in series [5], in series [10], in series [11] and in series [13] was Active. The inhibition entry in series [6] is “Dose-dependent effect”. Further, the viability at 5 µM in series [9] came out at 90%.

As to `O=C(CCCCCOc1ccc(-n2[se]c3ccccc3c2=O)cc1)NO`, the IC50 in [1] turned out to be 508 nM.

As to `O=C(CCCCCCOc1ccc(-n2[se]c3ccccc3c2=O)cc1)NO`, in series [1], the IC50 came out at 181 nM.

In the case of `O=C(NO)c1ccc(-n2[se]c3ccccc3c2=O)cc1`, the IC50 in series [1] turned out to be 1970 nM.

On to `O=C(CCc1ccc(-n2[se]c3ccccc3c2=O)cc1)NO`, for which the IC50 in series [1] is 1140 nM.

For the compound `O=C(NO)c1cnc(N2CCC(Cn3[se]c4ccccc4c3=O)CC2)nc1`, in series [1], the IC50 turned out to be 444 nM.

On to `O=C(NO)c1ccc(Cn2[se]c3ccc(F)cc3c2=O)cc1`, for which the IC50 in [1] came out at 178 nM.

In the case of `O=C(NO)c1ccc(Cn2[se]c3ccc(C(F)(F)F)cc3c2=O)cc1`, the IC50 in series [1] turned out to be 584 nM.

With `O=C(CCCCCCn1[se]c2ccccc2c1=O)NO`, the results for the Activity in series [2], in [3] and in [7] were 25%, 41% and 41%, respectively. Moreover, the IC50 came to 19 nM in series [1] and 164 nM in series [8].

As to `O=C(CCCCCn1[se]c2ccccc2c1=O)NO`, the IC50 in series [1] worked out at 181 nM.

As to `CN1CCc2c(c3ccccc3n2Cc2ccc(C(=O)NO)cc2)C1` [TUBASTATIN A], the result in series [15], in series [4], in series [5], in series [16], in series [10] and in [11] was Active. Moreover, the result in series [17] and in series [13] was Active. Also, the Activity entry in series [12] is “Non-Toxic”; in series [18], “Non-Toxic”; in [19] it was 90%; in [14], “Dose-dependent effect”.

`O=C(CCCCn1[se]c2ccccc2c1=O)NO`: the IC50 in series [1] was determined as 356 nM.

Regarding `O=C(NO)c1ccc(Cn2[se]c3ccc(O)cc3c2=O)cc1`, the IC50 in [1] is 188 nM. Besides, the result in [5], in series [20], in series [21], in [10], in series [17] and in series [22] was Active. For the same compound, in [12], the Activity entry is listed as “Non-Toxic”.

Regarding `O=C(NO)c1cnc(N2CCC(n3[se]c4ccccc4c3=O)CC2)nc1`, the IC50 in series [1] was 968 nM.
